Series [1] addresses Proto-oncogene tyrosine-protein kinase receptor Ret (Homo sapiens) (UniProt P07949). The experiment in a line: Binding affinity to wild-type human partial length RET (E713 to D1014 residues) expressed in bacterial expression system assessed as remaining unbound target protein level at 1000 nM by Kinomescan method relative to control.
For series [2], the target named is Serine/threonine-protein kinase LATS2 (Homo sapiens) (UniProt Q9NRM7). Nature of the series: Binding affinity to wild-type human partial length LATS2 (Q641 to V1088 residues) expressed in mammalian expression system assessed as remaining unbound target protein level at 1000 nM by Kinomescan method relative to control.
Series [3] deals with Phosphatidylinositol 4,5-bisphosphate 3-kinase catalytic subunit alpha isoform (Homo sapiens) (UniProt P42336). The experiment in a line: Binding affinity to wild-type human partial length PIK3CA (R108 to N1068 residues) expressed in mammalian expression system assessed as remaining unbound target protein level at 1000 nM by Kinomescan method relative to control.
Sequence of Phosphatidylinositol 4,5-bisphosphate 3-kinase catalytic subunit alpha isoform (Homo sapiens) (P42336 whole entry, the tested form may be a part, canonical isoform): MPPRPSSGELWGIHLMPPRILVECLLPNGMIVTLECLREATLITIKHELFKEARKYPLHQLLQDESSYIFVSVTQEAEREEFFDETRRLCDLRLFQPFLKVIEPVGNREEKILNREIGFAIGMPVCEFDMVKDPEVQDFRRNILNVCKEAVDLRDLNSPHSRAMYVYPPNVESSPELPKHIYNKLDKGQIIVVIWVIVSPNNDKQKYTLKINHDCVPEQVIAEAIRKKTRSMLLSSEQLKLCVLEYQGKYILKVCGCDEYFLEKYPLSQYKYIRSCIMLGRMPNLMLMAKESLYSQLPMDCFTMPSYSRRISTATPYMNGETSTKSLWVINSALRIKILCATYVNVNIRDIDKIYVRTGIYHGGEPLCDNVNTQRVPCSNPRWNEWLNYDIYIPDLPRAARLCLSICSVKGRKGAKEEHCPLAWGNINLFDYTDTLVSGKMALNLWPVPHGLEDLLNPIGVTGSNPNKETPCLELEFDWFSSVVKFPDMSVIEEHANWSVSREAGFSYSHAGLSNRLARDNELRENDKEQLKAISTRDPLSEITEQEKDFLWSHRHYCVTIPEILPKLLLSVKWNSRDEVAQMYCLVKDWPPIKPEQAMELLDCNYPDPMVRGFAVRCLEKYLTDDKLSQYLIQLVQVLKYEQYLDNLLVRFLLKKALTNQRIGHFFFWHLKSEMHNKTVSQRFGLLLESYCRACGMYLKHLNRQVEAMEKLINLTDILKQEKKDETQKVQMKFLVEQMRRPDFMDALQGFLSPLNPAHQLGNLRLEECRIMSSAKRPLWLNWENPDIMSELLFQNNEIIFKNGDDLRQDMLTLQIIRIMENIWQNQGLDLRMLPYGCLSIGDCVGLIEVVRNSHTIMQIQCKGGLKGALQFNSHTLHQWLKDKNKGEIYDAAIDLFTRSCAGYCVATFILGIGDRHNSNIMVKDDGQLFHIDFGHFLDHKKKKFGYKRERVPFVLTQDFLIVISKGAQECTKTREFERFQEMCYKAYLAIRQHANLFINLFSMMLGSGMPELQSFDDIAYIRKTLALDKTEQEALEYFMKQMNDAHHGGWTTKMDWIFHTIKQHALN
Series [4] addresses Serine/threonine-protein kinase SIK1 (Homo sapiens) (UniProt P57059). The experiment in a line: Binding affinity to wild-type human partial length SIK (M1 to Y304 residues) expressed in bacterial expression system assessed as remaining unbound target protein level at 1000 nM by Kinomescan method relative to control.
Series [5] relates to Epidermal growth factor receptor (Homo sapiens), P00533 [G719S]. The experiment in a line: Binding affinity to human partial length EGFR G719S mutant (R669 to V1011 residues) expressed in bacterial expression system assessed as remaining unbound target protein level at 1000 nM by Kinomescan method relative to control. A digest of the protocol: (§1)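 KINOMEscan competition-binding profiling across the panel of 468 kinases and mutants, with inhibitor tested at 1 μM. Binding is expressed as percent of control, with DMSO as the reference control.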

Series [6] concerns Receptor-type tyrosine-protein kinase FLT3 (Homo sapiens), P36888 [UNDEFINED MUTATION]. The experiment in a line: Binding affinity to human partial length FLT3 ITD mutant expressed in bacterial expression system assessed as remaining unbound target protein level at 1000 nM by Kinomescan method relative to control. In outline: as §1
Sequence of Receptor-type tyrosine-protein kinase FLT3 (Homo sapiens), P36888 [UNDEFINED MUTATION] (P36888 whole entry, looked up, change not shown, the tested form may be a part): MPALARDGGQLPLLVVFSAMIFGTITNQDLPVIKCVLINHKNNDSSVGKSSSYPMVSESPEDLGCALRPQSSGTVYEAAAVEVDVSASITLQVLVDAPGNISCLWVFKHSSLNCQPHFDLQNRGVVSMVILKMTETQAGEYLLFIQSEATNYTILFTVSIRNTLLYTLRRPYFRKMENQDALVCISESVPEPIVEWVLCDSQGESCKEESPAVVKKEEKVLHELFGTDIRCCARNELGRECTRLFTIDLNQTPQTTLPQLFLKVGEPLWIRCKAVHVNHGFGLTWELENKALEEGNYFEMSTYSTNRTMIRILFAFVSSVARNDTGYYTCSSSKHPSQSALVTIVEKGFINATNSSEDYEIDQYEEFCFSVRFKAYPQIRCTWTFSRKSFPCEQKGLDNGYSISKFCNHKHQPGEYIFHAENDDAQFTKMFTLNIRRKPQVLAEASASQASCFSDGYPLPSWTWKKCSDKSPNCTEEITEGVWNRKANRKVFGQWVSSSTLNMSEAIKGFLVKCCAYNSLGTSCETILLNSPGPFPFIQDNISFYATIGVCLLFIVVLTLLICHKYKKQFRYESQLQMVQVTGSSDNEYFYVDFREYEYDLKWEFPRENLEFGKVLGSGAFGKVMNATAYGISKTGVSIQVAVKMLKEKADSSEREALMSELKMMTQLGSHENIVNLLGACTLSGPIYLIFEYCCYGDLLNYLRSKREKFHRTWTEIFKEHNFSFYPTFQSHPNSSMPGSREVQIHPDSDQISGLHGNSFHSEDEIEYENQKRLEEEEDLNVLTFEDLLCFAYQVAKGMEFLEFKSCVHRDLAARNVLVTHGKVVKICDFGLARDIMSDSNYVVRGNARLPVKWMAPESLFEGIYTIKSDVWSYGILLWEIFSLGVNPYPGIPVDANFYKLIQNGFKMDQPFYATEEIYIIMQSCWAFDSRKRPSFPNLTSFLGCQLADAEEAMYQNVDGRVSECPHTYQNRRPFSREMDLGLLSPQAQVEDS
Series [7] addresses Mitogen-activated protein kinase kinase kinase 5 (Homo sapiens) (UniProt Q99683). The experiment in a line: Binding affinity to wild-type human partial length ASK1 (E648 to S964 residues) expressed in bacterial expression system assessed as remaining unbound target protein level at 1000 nM by Kinomescan method relative to control. A digest of the protocol: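 KINOMEscan competition binding profile across a panel of 468 kinases and mutants, with the inhibitor tested at a single concentration of 1 μM. Binding is reported as percent of control, meaning signal relative to a DMSO control.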

For series [8], the target named is Rhodopsin kinase GRK1 (Homo sapiens) (UniProt Q15835). Nature of the series: Binding affinity to wild-type human full length GRK1 (M1 to S563 residues) expressed in mammalian expression system assessed as remaining unbound target protein level at 1000 nM by Kinomescan method relative to control. In outline: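 KINOMEscan competition binding panel run at 1 μM inhibitor; binding reported as percent of DMSO control (remaining target bound versus vehicle).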
Sequence of Rhodopsin kinase GRK1 (Homo sapiens) (Q15835 whole entry, the tested form may be a part): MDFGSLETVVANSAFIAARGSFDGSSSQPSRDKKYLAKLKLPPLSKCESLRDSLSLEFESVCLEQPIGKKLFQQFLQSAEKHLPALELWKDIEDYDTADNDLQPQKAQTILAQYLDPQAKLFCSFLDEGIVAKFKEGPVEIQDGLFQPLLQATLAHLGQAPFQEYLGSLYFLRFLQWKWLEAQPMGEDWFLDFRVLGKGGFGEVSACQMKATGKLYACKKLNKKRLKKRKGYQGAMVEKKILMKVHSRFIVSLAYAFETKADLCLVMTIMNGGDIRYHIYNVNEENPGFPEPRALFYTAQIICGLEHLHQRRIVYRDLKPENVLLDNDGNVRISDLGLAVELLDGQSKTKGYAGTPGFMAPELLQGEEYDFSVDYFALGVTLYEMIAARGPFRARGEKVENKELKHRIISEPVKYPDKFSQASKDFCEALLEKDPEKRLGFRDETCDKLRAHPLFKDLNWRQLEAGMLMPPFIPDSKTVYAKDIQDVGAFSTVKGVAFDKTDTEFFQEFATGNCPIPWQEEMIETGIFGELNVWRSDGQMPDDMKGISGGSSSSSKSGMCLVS

The subject of series [9] is Phosphatidylinositol 4,5-bisphosphate 3-kinase catalytic subunit alpha isoform (Homo sapiens), P42336 [H1047L]. The experiment in a line: Binding affinity to human partial length PIK3CA H1047L mutant (R108 to N1068 residues) expressed in mammalian expression system assessed as remaining unbound target protein level at 1000 nM by Kinomescan method relative to control. In outline: as §1

In series [10] the target is Leucine-rich repeat serine/threonine-protein kinase 2 (Homo sapiens) (UniProt Q5S007). The experiment in a line: Binding affinity to wild-type human partial length LRRK2 (H970 to E2527 residues) expressed in mammalian expression system assessed as remaining unbound target protein level at 1000 nM by Kinomescan method relative to control.
The nature of series [11]: Tmax in mouse at 10 mg/kg, po by LC-MS/MS analysis. The series is classed as ADME, organism-based. The conditions noted are these: in vivo.
Series [12] concerns the target MAP/microtubule affinity-regulating kinase 3 (Homo sapiens) (UniProt P27448). The experiment in a line: Binding affinity to wild-type human full length MARK3 (M1 to L729 residues) expressed in bacterial expression system assessed as remaining unbound target protein level at 1000 nM by Kinomescan method relative to control. A digest of the protocol:
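Single-point competition binding screen across a panel of 468 kinases and mutants, with the inhibitor at 1 μM. Binding is read out as percent of a DMSO control, and targets below 1 percent control were classed as strong binders.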

Series [13] deals with Serine/threonine-protein kinase 38-like (Homo sapiens) (UniProt Q9Y2H1). The experiment in a line: Binding affinity to wild-type human partial length NDR2 (N34 to E447 residues) expressed in bacterial expression system assessed as remaining unbound target protein level at 1000 nM by Kinomescan method relative to control.
In series [14] the target is Serine/threonine-protein kinase VRK2 (Homo sapiens) (UniProt Q86Y07). The experiment in a line: Binding affinity to wild-type human partial length VRK2 (M1 to T336 residues) expressed in mammalian expression system assessed as remaining unbound target protein level at 1000 nM by Kinomescan method relative to control.
Sequence of Serine/threonine-protein kinase VRK2 (Homo sapiens) (Q86Y07 whole entry, the tested form may be a part): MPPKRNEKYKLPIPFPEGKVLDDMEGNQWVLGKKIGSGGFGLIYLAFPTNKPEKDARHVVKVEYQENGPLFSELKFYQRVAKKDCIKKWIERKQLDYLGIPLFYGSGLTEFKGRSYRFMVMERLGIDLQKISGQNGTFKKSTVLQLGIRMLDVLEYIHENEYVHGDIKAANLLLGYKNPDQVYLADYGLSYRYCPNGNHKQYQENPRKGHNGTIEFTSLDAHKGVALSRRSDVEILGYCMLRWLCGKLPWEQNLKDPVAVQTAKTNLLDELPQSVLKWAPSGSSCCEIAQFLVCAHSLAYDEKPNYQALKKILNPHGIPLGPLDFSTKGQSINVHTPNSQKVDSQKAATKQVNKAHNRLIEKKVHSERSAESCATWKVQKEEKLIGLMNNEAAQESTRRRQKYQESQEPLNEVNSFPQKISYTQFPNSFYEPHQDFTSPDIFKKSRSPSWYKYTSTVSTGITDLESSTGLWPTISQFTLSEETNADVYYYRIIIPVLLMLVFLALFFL
Series [15] deals with Serine/threonine-protein kinase MRCK alpha (Homo sapiens) (UniProt Q5VT25). Nature of the series: Binding affinity to wild-type human partial length MRCKA (L57 to V418 residues) expressed in bacterial expression system assessed as remaining unbound target protein level at 1000 nM by Kinomescan method relative to control.
Sequence of Serine/threonine-protein kinase MRCK alpha (Homo sapiens) (Q5VT25 whole entry, the tested form may be a part): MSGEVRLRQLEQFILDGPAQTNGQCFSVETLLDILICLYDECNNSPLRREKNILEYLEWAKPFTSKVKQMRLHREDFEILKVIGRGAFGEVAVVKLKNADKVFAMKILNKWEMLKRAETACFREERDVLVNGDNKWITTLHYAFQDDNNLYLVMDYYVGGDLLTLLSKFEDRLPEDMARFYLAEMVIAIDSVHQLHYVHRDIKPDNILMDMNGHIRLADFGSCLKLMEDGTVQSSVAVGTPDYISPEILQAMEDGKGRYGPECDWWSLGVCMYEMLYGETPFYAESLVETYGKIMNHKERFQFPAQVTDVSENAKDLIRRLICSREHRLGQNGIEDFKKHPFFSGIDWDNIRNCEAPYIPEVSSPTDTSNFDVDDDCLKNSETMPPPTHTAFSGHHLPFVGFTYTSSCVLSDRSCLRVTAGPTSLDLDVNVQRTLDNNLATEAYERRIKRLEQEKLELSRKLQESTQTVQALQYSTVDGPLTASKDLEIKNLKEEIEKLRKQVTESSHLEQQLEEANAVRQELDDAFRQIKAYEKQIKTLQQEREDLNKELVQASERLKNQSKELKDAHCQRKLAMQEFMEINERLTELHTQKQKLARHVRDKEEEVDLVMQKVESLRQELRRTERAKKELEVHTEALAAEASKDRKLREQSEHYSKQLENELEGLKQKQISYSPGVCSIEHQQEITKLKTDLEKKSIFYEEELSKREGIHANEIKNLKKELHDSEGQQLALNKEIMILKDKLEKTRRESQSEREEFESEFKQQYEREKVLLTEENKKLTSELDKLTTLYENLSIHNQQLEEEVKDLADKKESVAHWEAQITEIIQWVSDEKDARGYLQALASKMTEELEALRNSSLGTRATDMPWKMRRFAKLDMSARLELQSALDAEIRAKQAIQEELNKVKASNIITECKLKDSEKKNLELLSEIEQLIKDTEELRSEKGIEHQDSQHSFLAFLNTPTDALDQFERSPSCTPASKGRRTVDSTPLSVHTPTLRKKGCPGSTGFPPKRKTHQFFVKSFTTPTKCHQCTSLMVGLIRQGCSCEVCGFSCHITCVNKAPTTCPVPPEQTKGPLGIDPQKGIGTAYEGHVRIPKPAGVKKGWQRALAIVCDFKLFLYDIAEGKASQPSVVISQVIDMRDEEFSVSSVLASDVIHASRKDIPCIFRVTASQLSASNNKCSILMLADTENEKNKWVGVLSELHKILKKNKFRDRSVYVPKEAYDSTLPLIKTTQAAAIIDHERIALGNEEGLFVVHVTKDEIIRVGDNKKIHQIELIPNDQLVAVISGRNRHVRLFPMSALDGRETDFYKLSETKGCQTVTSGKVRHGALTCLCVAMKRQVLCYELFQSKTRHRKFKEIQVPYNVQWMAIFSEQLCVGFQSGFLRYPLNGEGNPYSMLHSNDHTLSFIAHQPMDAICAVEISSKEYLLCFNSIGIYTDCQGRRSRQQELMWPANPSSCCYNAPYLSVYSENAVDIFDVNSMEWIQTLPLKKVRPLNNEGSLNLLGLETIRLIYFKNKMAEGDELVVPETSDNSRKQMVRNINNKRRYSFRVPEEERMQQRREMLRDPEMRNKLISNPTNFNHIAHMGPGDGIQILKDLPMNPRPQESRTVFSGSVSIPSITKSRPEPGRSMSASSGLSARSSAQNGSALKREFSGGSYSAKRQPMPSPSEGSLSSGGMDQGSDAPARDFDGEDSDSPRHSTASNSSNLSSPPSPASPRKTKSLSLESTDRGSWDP
The next series has as its system COLO 205. Nature of the series: Antiproliferative activity against human COLO205 cells after 72 hrs by Celltiter-Glo assay. Type of series: functional. The following applies: COLO 205, 72 h. A digest of the protocol: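 Cells seeded at 3000/well in 96-well plates, exposed to serially diluted compound for 72 h at 37 °C, 5% CO2. Viability read by CellTiter-Glo luminescence and normalized to DMSO control. GI50 derived from curve fit, mean of three independent measurements. Culture media: DMEM/10% FBS for adherent lines; IMDM for MV4-11 and MEC-1/2; RPMI 1640 for suspension lines and CHL.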
In general terms: ATP-based viability assays read luminescence as a measure of living cells.

The target in the next series is CDK3/Cyclin E (Homo sapiens, UniProt Q00526). Nature of the series: Inhibition of recombinant GST-tagged human CDK3/cyclin E1. The series is classed as protein-complex assay.
In series [16] the target is ALK tyrosine kinase receptor (Homo sapiens) (UniProt Q9UM73). Nature of the series: Binding affinity to wild-type human partial length ALK (I1088 to E1409 residues) expressed in mammalian expression system assessed as remaining unbound target protein level at 1000 nM by Kinomescan method relative to control. A digest of the protocol:
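Profiled in a KINOMEscan binding panel with the inhibitor at a single concentration of 1 μM. Binding to each kinase was read out as percent of control, relative to a DMSO control. Strong binders were defined as those with a percent control value below 1.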

Series [17] deals with Tyrosine-protein kinase ABL1 (Homo sapiens), P00519 [T315I]. Nature of the series: Binding affinity to human non-phosphorylated ABL1 T315I mutant (S229 to K512 residues) expressed in mammalian expression system assessed as remaining unbound target protein level at 1000 nM by Kinomescan method relative to control. A digest of the protocol: as §1
The target in series [18] is Serine/threonine-protein kinase mTOR (Homo sapiens) (UniProt P42345). The experiment in a line: Binding affinity to wild-type human partial length MTOR (L1382 to W2549 residues) expressed in mammalian expression system assessed as remaining unbound target protein level at 1000 nM by Kinomescan method relative to control.

Experimental findings from ChEMBL document CHEMBL4261600 (Eur J Med Chem, 2018) are described below.

Where only a bound is given, the exact number is not on record here.

One may read the Tmax as the time at which the peak concentration occurs. In general, GI50 refers to the concentration giving 50% growth inhibition. For orientation: IC50 means the concentration that inhibits the measured activity by half. As to `COCCN[C@H]1CC[C@H](Nc2cc(-c3csc(NCC4(C#N)CCOCC4)n3)c(Cl)cn2)CC1`, the Activity is 100% in [1]; 84% in series [2]; 95% in series [3]; 93% in series [4]; 82% in series [5]; 89% in series [6]. Also, the Activity in [7] came to 77%; in series [8], 84%; in series [9], 100%; in series [10] it was 100%; in series [12] it was 100%; in series [13] it was 78%. Also, the Activity came out at 87% in series [14]; 83% in [15]; 96% in [16]; 100% in series [17]; 90% in series [18]. In addition, the Tmax in [11] is 2 h. Halving of growth in the series with COLO 205 (GI50) required 14 nM. Besides, at CDK3/Cyclin E, the IC50 is greater than 10000 nM.
